According to ChEMBL document CHEMBL4689842, “EUbOPEN Chemogenomics Library wave 1” (2021):
Several values for one entry are separate records, joined by “and”; a condition that tells them apart may be missing. Equal values may be shown once.

System: HEK-293T
Assay: Multiplex assay against HEK293T;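 as to Population Tubulin-Different-Phenotype (%): share of the cells with healthy nuclei that show this phenotype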
Format: toxicity, cell-based
Details: human, 10 µM, compound concentration 10 uM
In short: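 Live cells were stained at seeding with Hoechst33342, BioTracker Green Microtubule Cytoskeleton Dye, MitoTracker Red and Annexin V Alexa Fluor 680. Following compound addition, they were imaged on a CQ1 microscope at 37°C and 5% CO2 and gated by CellPathfinder machine learning into Hoechst high-intensity objects or normal cells, with normal cells split into healthy, pyknosed or fragmented nuclei and pyknosed cells into mitotic or apoptotic. Tubulin, mitochondrial-mass and membrane-permeability phenotypes are per cents of healthy-nucleus cells.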

For `CCn1c(=O)c(-c2ccc(Cl)cc2Cl)cc2cnc(Nc3ccc(N4CCNCC4)c(F)c3)nc21`, the “Population Fragmented Nuclei (%)” value (12 h, replicate 1) was 32% and 25% and 19%, the “Population Hoechst High Intensity Objects (%)” value (12 h, replicate 1) was 51% and 56% and 22% and the “Population Membrane Permeable-Phenotype (%)” value (12 h, replicate 1) was 0% and 19% and 5%. The “Population Normal (%)” value (12 h, replicate 1) was 48% and 43% and 77%, the “Population Pyknosed Nuclei (%)” value (12 h, replicate 1) was 63% and 42% and 26% and the “Population Tubulin-Different-Phenotype (%)” value (12 h, replicate 1) was 40% and 64% and 37%. The “Population Tubulin-Different-Phenotype (%)” value (12 h, replicate 2) was 85% and 75% and 43%, the “Population Fragmented Nuclei (%)” value (24 h, replicate 1) was 38% and 33% and 20% and the “Population Normal (%)” value (24 h, replicate 1) was 40% and 41% and 81%. For the same compound, the “Total Cell Count” value (24 h, replicate 1) was 280 and 738 and 614, the “Population Fragmented Nuclei (%)” value (24 h, replicate 2) was 16% and 32% and 12% and the “Population Healthy Nuclei (%)” value (24 h, replicate 2) was 43% and 40% and 83%. For the same compound, the “Population Normal (%)” value (24 h, replicate 2) was 39% and 33% and 93%, the “Population Tubulin-Different-Phenotype (%)” value (24 h, replicate 2) was 75% and 91% and 46% and the “Population Apoptotic (%)” value (48 h, replicate 1) was 75%. The “Population Fragmented Nuclei (%)” value (48 h, replicate 1) was 46%, the “Population Healthy Nuclei (%)” value (48 h, replicate 1) was 3% and the “Population Hoechst High Intensity Objects (%)” value (48 h, replicate 1) was 56%. The “Population Membrane Permeable-Phenotype (%)” value (48 h, replicate 1) was 0%, the “Population Mitochondria Different-Phenotype (%)” value (48 h, replicate 1) was 25% and the “Population Mitotic Cells (%)” value (48 h, replicate 1) was 24%. The “Population Normal (%)” value (48 h, replicate 1) was 43%, the “Population Pyknosed Nuclei (%)” value (48 h, replicate 1) was 50% and the “Population Tubulin-Different-Phenotype (%)” value (48 h, replicate 1) was 0%. The “Total Cell Count” value (48 h, replicate 1) was 280, the “Population Apoptotic (%)” value (48 h, replicate 2) was 100% and the “Population Fragmented Nuclei (%)” value (48 h, replicate 2) was 32%. The “Population Healthy Nuclei (%)” value (48 h, replicate 2) was 38%, the “Population Hoechst High Intensity Objects (%)” value (48 h, replicate 2) was 63% and the “Population Membrane Permeable-Phenotype (%)” value (48 h, replicate 2) was 7%. The “Population Mitochondria Different-Phenotype (%)” value (48 h, replicate 2) was 92%, the “Population Mitotic Cells (%)” value (48 h, replicate 2) was 0% and the “Population Normal (%)” value (48 h, replicate 2) was 36%. For the same compound, the “Population Pyknosed Nuclei (%)” value (48 h, replicate 2) was 28%, the “Population Tubulin-Different-Phenotype (%)” value (48 h, replicate 2) was 82% and the “Total Cell Count” value (48 h, replicate 2) was 296.
For `COc1ccc(Oc2cc(NCCC(F)(F)F)c3ncc(-c4ccc(C(=O)NC5CC5)c(C)c4)n3n2)c(F)c1F` [BAY-1217389], the “Population Apoptotic (%)” value (12 h, replicate 1) was 50% and 20%, the “Population Fragmented Nuclei (%)” value (12 h, replicate 1) was 25% and 12% and the “Population Healthy Nuclei (%)” value (12 h, replicate 1) was 28% and 63%. The “Population Hoechst High Intensity Objects (%)” value (12 h, replicate 1) was 20% and 13%, the “Population Membrane Permeable-Phenotype (%)” value (12 h, replicate 1) was 17% and 25% and the “Population Mitotic Cells (%)” value (12 h, replicate 1) was 49% and 79%. For the same compound, the “Population Normal (%)” value (12 h, replicate 1) was 79% and 86%, the “Population Pyknosed Nuclei (%)” value (12 h, replicate 1) was 46% and 23% and the “Population Tubulin-Different-Phenotype (%)” value (12 h, replicate 1) was 79% and 68%. For the same compound, the “Total Cell Count” value (12 h, replicate 1) was 607 and 639, the “Population Apoptotic (%)” value (12 h, replicate 2) was 21% and 43% and the “Population Fragmented Nuclei (%)” value (12 h, replicate 2) was 5% and 2%. The “Population Healthy Nuclei (%)” value (12 h, replicate 2) was 89% and 86%, the “Population Hoechst High Intensity Objects (%)” value (12 h, replicate 2) was 2% and 5% and the “Population Mitotic Cells (%)” value (12 h, replicate 2) was 78% and 56%. The “Population Normal (%)” value (12 h, replicate 2) was 97% and 94%, the “Population Pyknosed Nuclei (%)” value (12 h, replicate 2) was 5% and 11% and the “Population Tubulin-Different-Phenotype (%)” value (12 h, replicate 2) was 87% and 95%. The “Total Cell Count” value (12 h, replicate 2) was 1266 and 966, the “Population Apoptotic (%)” value (24 h, replicate 1) was 53% and 25% and the “Population Fragmented Nuclei (%)” value (24 h, replicate 1) was 25% and 9%. The “Population Healthy Nuclei (%)” value (24 h, replicate 1) was 46% and 80%, the “Population Hoechst High Intensity Objects (%)” value (24 h, replicate 1) was 18% and 7% and the “Population Membrane Permeable-Phenotype (%)” value (24 h, replicate 1) was 9% and 24%. The “Population Mitotic Cells (%)” value (24 h, replicate 1) was 46% and 74%, the “Population Normal (%)” value (24 h, replicate 1) was 81% and 92% and the “Population Tubulin-Different-Phenotype (%)” value (24 h, replicate 1) was 84%. For the same compound, the “Total Cell Count” value (24 h, replicate 1) was 575 and 704, the “Population Fragmented Nuclei (%)” value (24 h, replicate 2) was 10% and 4% and the “Population Healthy Nuclei (%)” value (24 h, replicate 2) was 87% and 88%. For the same compound, the “Population Hoechst High Intensity Objects (%)” value (24 h, replicate 2) was 3% and 6%, the “Population Mitotic Cells (%)” value (24 h, replicate 2) was 94% and 68% and the “Population Normal (%)” value (24 h, replicate 2) was 96% and 93%. The “Population Tubulin-Different-Phenotype (%)” value (24 h, replicate 2) was 91% and 95% and the “Total Cell Count” value (24 h, replicate 2) was 1717 and 1126.
